# Data reported in ChEMBL document CHEMBL3259666, “Discovery of a neuroprotective chemical, (S)-N-(3-(3,6-dibromo-9H-carbazol-9-yl)-2-fluoropropyl)-6-methoxypyridin-2-amine [(-)-P7C3-S243], with improved druglike properties” (J Med Chem, 2014).
# Calls of active or inactive are those of the source. The calls are words filed in the database; no cut-off is given here.
# How the values were obtained:
# Mus musculus [1] = test: Neuroprotective activity in substantia nigra of C57Bl/6 mouse neurogenesis model assessed as protection from MPTP-induced cell death in mature neurons at 5 mg/kg/day, ip bid administered for 21 days by immunohistochemical analysis relative to vehicle-treated control; assay type: functional, organism-based
# In short: (§1)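 MPTP model in adult male C57Bl/6 mice, individually housed 1 week. MPTP free base 30 mg/kg/day IP for 5 days. From day 6 (24 h after the last MPTP dose), compound or vehicle given IP twice daily for 21 days. Mice were then perfused with 4% paraformaldehyde. SNc sectioned at 30 μm intervals and every fourth section stained for TH (DAB, hematoxylin counterstain). TH+ cells counted blinded; mean ± SEM, compared with vehicle + MPTP.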
# Cytochrome P450 2C19 = Cytochrome P450 2C19 (Homo sapiens, UniProt P33261); test: Inhibition of CYP2C19 (unknown origin); assay type: ADME
# Cytochrome P450 2C19, sequence (P33261 whole entry): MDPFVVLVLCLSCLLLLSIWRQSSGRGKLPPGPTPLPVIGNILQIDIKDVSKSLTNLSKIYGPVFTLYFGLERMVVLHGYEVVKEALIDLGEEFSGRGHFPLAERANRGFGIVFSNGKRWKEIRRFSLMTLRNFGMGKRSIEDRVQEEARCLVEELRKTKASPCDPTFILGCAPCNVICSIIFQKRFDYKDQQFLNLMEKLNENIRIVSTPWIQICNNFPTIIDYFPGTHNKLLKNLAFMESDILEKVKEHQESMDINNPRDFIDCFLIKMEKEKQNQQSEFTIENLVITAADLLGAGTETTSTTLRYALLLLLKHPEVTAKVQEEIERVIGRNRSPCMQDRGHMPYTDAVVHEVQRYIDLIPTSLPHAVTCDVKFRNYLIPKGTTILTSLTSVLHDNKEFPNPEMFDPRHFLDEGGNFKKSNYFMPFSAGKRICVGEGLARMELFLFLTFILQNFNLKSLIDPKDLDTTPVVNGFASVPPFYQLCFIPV
# Cytochrome P450 3A4 = Cytochrome P450 3A4 (Homo sapiens, UniProt P08684); test: Inhibition of CYP3A4 (unknown origin); assay type: ADME
# Cytochrome P450 3A4, sequence (P08684 whole entry): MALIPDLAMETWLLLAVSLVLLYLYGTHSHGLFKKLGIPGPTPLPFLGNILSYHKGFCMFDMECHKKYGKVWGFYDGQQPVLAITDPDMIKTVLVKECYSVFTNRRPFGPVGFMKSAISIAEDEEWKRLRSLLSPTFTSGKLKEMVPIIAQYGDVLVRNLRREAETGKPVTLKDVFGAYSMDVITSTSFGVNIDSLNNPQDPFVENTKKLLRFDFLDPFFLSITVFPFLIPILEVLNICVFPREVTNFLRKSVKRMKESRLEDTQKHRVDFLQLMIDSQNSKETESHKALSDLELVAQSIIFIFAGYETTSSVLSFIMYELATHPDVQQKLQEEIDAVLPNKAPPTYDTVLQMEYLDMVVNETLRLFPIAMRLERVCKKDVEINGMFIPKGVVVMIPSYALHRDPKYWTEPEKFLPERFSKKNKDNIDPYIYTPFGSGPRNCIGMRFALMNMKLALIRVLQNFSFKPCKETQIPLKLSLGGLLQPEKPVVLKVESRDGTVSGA
# Cytochrome P450 1A2 = target: T1, Cytochrome P450 1A2 (Homo sapiens, UniProt P05177); test: Inhibition of CYP1A2 (unknown origin); assay type: ADME
# T1 sequence (P05177 whole entry): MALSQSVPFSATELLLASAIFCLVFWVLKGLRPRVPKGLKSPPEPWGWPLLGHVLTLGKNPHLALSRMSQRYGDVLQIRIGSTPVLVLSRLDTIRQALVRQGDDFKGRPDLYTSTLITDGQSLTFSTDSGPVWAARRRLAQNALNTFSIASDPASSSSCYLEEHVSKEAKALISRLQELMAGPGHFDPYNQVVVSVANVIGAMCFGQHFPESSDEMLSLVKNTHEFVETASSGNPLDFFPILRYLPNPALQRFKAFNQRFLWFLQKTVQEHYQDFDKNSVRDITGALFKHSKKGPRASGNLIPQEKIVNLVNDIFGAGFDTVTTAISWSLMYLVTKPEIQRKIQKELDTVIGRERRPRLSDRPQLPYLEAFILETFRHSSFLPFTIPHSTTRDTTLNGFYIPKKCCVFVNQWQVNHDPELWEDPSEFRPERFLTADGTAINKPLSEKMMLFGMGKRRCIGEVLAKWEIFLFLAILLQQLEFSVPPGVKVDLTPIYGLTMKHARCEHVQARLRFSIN
# Cytochrome P450 2D6 = Cytochrome P450 2D6 (Homo sapiens, UniProt P10635); test: Inhibition of CYP2D6 (unknown origin); assay type: ADME
# Cytochrome P450 2D6, sequence (P10635 whole entry): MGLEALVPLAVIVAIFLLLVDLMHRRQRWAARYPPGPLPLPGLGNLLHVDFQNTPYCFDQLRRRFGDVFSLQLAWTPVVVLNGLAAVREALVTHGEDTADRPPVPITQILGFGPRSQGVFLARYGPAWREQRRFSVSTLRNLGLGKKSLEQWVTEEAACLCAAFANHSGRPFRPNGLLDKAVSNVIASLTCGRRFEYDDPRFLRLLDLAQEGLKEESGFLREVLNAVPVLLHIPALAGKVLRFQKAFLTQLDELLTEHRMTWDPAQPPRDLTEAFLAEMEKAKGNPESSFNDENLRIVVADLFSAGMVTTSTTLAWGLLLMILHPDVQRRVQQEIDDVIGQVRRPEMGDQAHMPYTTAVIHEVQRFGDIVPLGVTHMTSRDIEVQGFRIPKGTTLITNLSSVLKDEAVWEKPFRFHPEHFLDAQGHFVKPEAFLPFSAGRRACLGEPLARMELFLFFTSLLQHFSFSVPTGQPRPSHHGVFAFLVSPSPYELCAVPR
# NCI-H2122 = test: Cytotoxicity against human NCI-H2122 cells; assay type: cell-based
# [2] = Cytotoxicity against human HCC44 cells; assay type: cell-based
# Mus musculus [3] = test: Neuroprotective activity in wild type C57BL/J6 mouse assessed as survival of newborn hippocampal neurons at 10 uM, icv administered for 7 days by BrdU staining-based microscopy relative to vehicle-treated control; assay type: functional, organism-based
# In short: (§2)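 Adult (12-week) wild-type C57BL/J6 mice. Compound infused ICV into the left lateral ventricle by osmotic minipump at 0.5 μL/h for 7 days, with BrdU 50 mg/kg/day IP for 6 days. Perfused 24 h after the last BrdU dose. BrdU antigen unmasked (formamide/SSC at 65 °C, then 2 M HCl); anti-BrdU staining. BrdU+ cells in the contralateral dentate gyrus SGZ counted in every fifth 40 μm section and normalised to dentate gyrus volume.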
# hERG (KCNH2) = hERG (KCNH2) (Homo sapiens, UniProt Q12809); test: Inhibition of human ERG channel at 50 uM by patch clamp technique
# hERG (KCNH2), sequence (Q12809 whole entry): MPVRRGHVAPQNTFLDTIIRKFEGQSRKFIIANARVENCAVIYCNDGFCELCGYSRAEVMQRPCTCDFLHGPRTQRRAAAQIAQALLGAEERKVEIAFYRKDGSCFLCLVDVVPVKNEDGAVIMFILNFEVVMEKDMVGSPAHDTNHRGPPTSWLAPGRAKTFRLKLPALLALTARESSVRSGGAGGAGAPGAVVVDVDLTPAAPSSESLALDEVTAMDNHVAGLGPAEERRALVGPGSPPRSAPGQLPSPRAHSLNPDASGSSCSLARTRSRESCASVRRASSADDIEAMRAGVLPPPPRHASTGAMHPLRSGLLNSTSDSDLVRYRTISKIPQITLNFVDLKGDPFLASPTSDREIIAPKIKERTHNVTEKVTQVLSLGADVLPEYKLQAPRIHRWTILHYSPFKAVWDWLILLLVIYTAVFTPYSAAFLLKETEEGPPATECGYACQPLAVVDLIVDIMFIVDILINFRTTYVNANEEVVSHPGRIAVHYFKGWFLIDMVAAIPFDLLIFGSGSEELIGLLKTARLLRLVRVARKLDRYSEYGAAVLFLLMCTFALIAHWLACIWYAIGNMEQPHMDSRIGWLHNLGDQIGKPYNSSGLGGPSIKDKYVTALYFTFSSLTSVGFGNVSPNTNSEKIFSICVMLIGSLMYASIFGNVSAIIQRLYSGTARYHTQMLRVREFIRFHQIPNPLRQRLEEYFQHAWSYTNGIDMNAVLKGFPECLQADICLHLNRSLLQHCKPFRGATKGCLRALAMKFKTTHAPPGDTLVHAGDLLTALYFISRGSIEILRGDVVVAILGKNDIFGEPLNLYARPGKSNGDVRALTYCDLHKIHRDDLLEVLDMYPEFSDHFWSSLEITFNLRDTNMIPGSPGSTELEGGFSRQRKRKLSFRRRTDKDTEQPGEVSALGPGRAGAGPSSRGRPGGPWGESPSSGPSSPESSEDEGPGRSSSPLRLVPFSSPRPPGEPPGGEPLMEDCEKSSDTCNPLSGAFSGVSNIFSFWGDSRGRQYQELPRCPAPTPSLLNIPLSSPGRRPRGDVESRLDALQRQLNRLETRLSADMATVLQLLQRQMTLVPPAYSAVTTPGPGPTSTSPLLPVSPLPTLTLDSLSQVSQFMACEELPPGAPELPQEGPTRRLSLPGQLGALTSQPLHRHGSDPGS
# NCI-H2009 = test: Cytotoxicity against human NCI-H2009 cells; assay type: cell-based
# Translocator protein = Translocator protein (Homo sapiens, UniProt P30536); test: Inhibition of TSPO (unknown origin)
# Translocator protein, sequence (P30536 whole entry): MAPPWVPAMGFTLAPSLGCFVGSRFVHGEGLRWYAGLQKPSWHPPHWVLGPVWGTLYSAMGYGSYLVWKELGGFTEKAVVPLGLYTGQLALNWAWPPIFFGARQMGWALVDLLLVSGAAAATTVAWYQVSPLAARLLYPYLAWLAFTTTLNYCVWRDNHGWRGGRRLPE
# [4] = Protein binding in plasma (unknown origin) by ultracentrifugation method; assay type: ADME, cell-free; details: read-out: PPB
# Mus musculus [5] = test: Neuroprotective activity in wild type C57BL/J6 mouse assessed as survival of newborn hippocampal neurons at 0.1 to 10 uM, icv administered for 7 days by BrdU staining-based microscopy relative to vehicle-treated control; assay type: functional, organism-based; in short: as §2
# Cytochrome P450 2C9 = Cytochrome P450 2C9 (Homo sapiens, UniProt P11712); test: Inhibition of CYP2C9 (unknown origin); assay type: ADME
# Cytochrome P450 2C9, sequence (P11712 whole entry): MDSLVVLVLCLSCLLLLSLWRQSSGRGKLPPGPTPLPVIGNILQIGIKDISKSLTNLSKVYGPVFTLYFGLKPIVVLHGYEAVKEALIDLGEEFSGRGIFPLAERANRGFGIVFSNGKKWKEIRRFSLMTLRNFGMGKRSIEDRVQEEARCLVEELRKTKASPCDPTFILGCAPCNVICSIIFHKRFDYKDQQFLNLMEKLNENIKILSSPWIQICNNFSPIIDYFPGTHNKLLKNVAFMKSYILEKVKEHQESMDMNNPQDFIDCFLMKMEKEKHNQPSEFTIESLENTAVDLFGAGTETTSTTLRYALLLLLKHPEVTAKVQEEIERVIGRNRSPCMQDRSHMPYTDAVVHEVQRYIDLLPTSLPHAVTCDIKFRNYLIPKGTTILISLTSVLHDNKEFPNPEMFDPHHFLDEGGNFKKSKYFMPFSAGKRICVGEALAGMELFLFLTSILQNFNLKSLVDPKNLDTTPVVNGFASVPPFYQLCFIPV
# Cytochrome P450 2C8 = target: T2, Cytochrome P450 2C8 (Homo sapiens, UniProt P10632); test: Inhibition of CYP2C8 (unknown origin); assay type: ADME
# T2 sequence (P10632 whole entry): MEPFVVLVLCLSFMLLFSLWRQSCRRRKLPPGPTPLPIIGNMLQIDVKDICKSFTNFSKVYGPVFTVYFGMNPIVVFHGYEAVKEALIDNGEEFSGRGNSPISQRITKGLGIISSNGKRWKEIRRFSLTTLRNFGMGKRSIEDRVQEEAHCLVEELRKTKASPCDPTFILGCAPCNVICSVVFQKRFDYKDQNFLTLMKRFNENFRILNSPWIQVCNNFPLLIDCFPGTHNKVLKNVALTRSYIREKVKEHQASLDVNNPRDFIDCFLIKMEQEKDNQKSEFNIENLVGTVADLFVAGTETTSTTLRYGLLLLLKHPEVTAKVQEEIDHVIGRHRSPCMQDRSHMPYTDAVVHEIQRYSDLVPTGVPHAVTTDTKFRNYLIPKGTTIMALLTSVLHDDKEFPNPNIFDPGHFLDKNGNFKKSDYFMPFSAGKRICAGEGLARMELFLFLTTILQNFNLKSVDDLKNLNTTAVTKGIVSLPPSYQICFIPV
# Cytochrome P450 2B6 = target: T3, Cytochrome P450 2B6 (Homo sapiens, UniProt P20813); test: Inhibition of CYP2B6 (unknown origin); assay type: ADME
# T3 sequence (P20813 whole entry): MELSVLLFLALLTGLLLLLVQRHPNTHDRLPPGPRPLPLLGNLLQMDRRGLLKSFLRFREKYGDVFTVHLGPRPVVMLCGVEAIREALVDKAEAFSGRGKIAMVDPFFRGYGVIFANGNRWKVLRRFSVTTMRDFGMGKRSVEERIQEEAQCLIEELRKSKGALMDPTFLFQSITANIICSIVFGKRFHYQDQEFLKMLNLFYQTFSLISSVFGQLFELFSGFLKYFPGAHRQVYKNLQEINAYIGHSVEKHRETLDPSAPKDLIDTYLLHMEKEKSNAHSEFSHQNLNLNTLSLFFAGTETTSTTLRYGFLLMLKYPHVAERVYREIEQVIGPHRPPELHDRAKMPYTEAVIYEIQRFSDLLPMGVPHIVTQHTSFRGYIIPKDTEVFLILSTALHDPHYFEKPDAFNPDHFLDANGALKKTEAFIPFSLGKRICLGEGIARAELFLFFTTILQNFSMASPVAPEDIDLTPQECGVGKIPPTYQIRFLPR
# Mus musculus [6] = test: Neuroprotective activity in wild type C57BL/J6 mouse assessed as survival of newborn hippocampal neurons at 10 uM, icv administered for 7 days by BrdU staining-based immunohistochemical analysis relative to vehicle-treated control; assay type: functional, organism-based
# In short: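 Adult (12 week old) C57BL/J6 mice, environmentally deprived; compound infused via osmotic minipump into left lateral ventricle at 0.5 μL/h for 7 days. BrdU IP 50 mg kg–1 day–1 for 6 days during infusion; perfusion 24 h after last BrdU. BrdU+ cells in SGZ/dentate gyrus of contralateral hemisphere counted in every fifth 40 μm section, normalized to dentate gyrus volume; mean ± SEM.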
# Mus musculus [7] = test: Toxicity in C57Bl/6 mouse assessed as effect on appearance up to 40 mg/kg/day, ip bid administered for 21 days; assay type: organism-based; design: route intraperitoneal; details: in vivo, 504 h
# Mus musculus [8] = test: Neuroprotective activity in substantia nigra of C57Bl/6 mouse neurogenesis model assessed as protection from MPTP-induced cell death in mature neurons at 10 mg/kg/day, ip bid administered for 21 days by immunohistochemical analysis relative to vehicle-treated control; assay type: functional; details: route intraperitoneal; in short: as §1
# Mus musculus [9] = test: Toxicity in C57Bl/6 mouse assessed as effect on behavior up to 40 mg/kg/day, ip bid administered for 21 days; assay type: organism-based; design: route intraperitoneal; details: in vivo, 504 h
# Mus musculus [10] = test: Toxicity in C57Bl/6 mouse assessed as effect on weight up to 40 mg/kg/day, ip bid administered for 21 days; assay type: organism-based; design: route intraperitoneal; details: in vivo, 504 h
structure (smiles),measurement,setting,value
COc1cccc(NC[C@H](F)Cn2c3ccc(Br)cc3c3cc(Br)ccc32)n1,Activity,Mus musculus [1],Active
same,IC50,Cytochrome P450 2C19,1.9 µM
same,inhibition (INH),Cytochrome P450 3A4,Active
same,IC50,Cytochrome P450 1A2,20 µM
same,inhibition (INH),Cytochrome P450 2D6,Active
same,IC50,NCI-H2122,> 10 µM
same,IC50,[2],> 10 µM
same,Activity,Mus musculus [3],Active
same,inhibition at 50 µM,hERG (KCNH2),< 15%
same,IC50,NCI-H2009,> 10 µM
same,IC50,Translocator protein,0.35 µM
same,fraction unbound,[4],< 0.01
same,Activity,Mus musculus [5],Active
same,inhibition (INH),Cytochrome P450 2C9,Active
same,inhibition (INH),Cytochrome P450 2C8,Active
same,inhibition (INH),Cytochrome P450 2B6,Active
COc1cccc(NCC(F)Cn2c3ccc(Br)cc3c3cc(Br)ccc32)c1 (configuration not stated),Activity,Mus musculus [1],Active
same,Activity,Mus musculus [6],Active
same,Activity,Mus musculus [7],Non-toxic
same,Activity,Mus musculus [8],75%
same,Activity,Mus musculus [9],Non-toxic
same,IC50,Translocator protein,2 µM
same,Activity,Mus musculus [10],Non-toxic
COc1cccc(NC[C@@H](F)Cn2c3ccc(Br)cc3c3cc(Br)ccc32)n1,Activity,Mus musculus [1],inactive
same,IC50,Translocator protein,0.68 µM
same,Activity,Mus musculus [5],inactive
OC(CNc1ccccc1)Cn1c2ccc(Br)cc2c2cc(Br)ccc21 (configuration not stated),Activity,Mus musculus [6],Active
